The values that follow come from ChEMBL document CHEMBL1154096, “Design, synthesis and anticancer evaluation of novel tetrahydroquinoline derivatives containing sulfonamide moiety” (Eur J Med Chem, 2009).

Converted amounts (≈) assume the structure as drawn. Bounds are passed on as bounds.

This assay concerns MCF7. Briefly: Cytotoxicity against human MCF7 cells after 48 hrs by SRB assay. The note with it: MCF7, 48 h. In kind it is functional, cell-based. The procedure, abridged: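 Cells seeded at 10⁴/well and left 24 h to attach. Compounds dissolved in DMSO, diluted in saline and added to the monolayer in triplicate wells per dose, then incubated 48 h at 37 °C in 5% CO₂. Cells were fixed and stained 30 min with 0.4% SRB in 1% acetic acid, washed four times with 1% acetic acid, and the dye recovered in Tris–EDTA. Absorbance was read, and surviving fraction plotted against concentration.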
(In general: In SRB staining, fixed cells bind dye roughly in proportion to their protein.)
As usually defined, the IC50 is the concentration that inhibits the measured activity by half. Read a low IC50 as greater potency in that assay. For the molecule `Cc1cc(NS(=O)(=O)c2ccc(-n3cnc4nc5c(c(C)c4c3=N)C(=O)CC(C)(C)C5)cc2)no1`, 2.6 mg/L (≈ 5.28 µM) corresponded to half-maximal inhibition (IC50). Turning to `Cc1c(C#N)c(/N=C/Nc2ccc(S(N)(=O)=O)cc2)nc2c1CCCC2`, the IC50 was more than 10 mg/L. `Cc1c2c(nc3ncn(-c4ccc(S(N)(=O)=O)cc4)c(=N)c13)CC(C)(C)CC2=O` showed a concentration for half-maximal inhibition (IC50) of 1.5 mg/L (≈ 3.65 µM). For the molecule `Cc1cc(NS(=O)(=O)c2ccc(-n3c(=S)[nH]c4nc5c(c(C)c4c3=N)CCCC5)cc2)no1`, it took 2.62 mg/L (≈ 5.43 µM) to reach half-maximal inhibition (IC50). To `Cc1c2c(nc3[nH]c(=S)n(-c4ccc(S(N)(=O)=O)cc4)c(=N)c13)CCCC2` belongs 0.95 mg/L (≈ 2.37 µM); to `Cc1c2c(nc3[nH]c(=S)n(-c4ccc(S(=O)(=O)Nc5ncccn5)cc4)c(=N)c13)CCCC2`, 1.48 mg/L (≈ 3.09 µM); to `Cc1c2c(nc3[nH]c(=S)n(-c4ccc(S(=O)(=O)NC(=N)N)cc4)c(=N)c13)CC(C)(C)CC2=O`, 5.17 mg/L (≈ 10.6 µM).

The molecule `Cc1cc(NS(=O)(=O)c2ccc(-n3c(=S)[nH]c4nc5c(c(C)c4c3=N)C(=O)CC(C)(C)C5)cc2)no1` returned an IC50 of more than 10 mg/L. In the case of `Cc1c2c(nc3[nH]c(=S)n(-c4ccc(S(=O)(=O)Nc5ncccn5)cc4)c(=N)c13)CC(C)(C)CC2=O` it was 9.19 mg/L (≈ 17.6 µM); in that of `Cc1c2c(nc3[nH]c(=S)n(-c4ccc(S(=O)(=O)NC(=N)N)cc4)c(=N)c13)CCCC2`, 1.28 mg/L (≈ 2.89 µM); in that of `Cc1c2c(nc3[nH]c(=S)n(-c4ccc(S(N)(=O)=O)cc4)c(=N)c13)CC(C)(C)CC2=O`, 4 mg/L (≈ 9.02 µM). The molecule `Cc1cc(NS(=O)(=O)c2ccc(N/C=N/c3nc4c(c(C)c3C#N)CCCC4)cc2)no1` registered an IC50 of 1.95 mg/L (≈ 4.33 µM). This IC50 is about 2.1-fold lower than that of the molecule before. In the case of `Cc1c(C#N)c(/N=C/Nc2ccc(S(N)(=O)=O)cc2)nc2c1C(=O)CC(C)(C)C2` it was 2.62 mg/L (≈ 6.37 µM). To `Cc1cc(NS(=O)(=O)c2ccc(N/C=N/c3nc4c(c(C)c3C#N)C(=O)CC(C)(C)C4)cc2)no1` belongs 1.9 mg/L (≈ 3.86 µM).
